ChEMBL document CHEMBL1143468, “Novel 3,4-diarylpyrazolines as potent cannabinoid CB1 receptor antagonists with lower lipophilicity” (Bioorg Med Chem Lett, 2005)

Tests used:
Mus musculus = test: Antagonism of WIN-55212-2 induced hypothermia in mice expressed as least effective dose upon peroral administration; assay type: functional
Rattus norvegicus = test: Antagonism of CP-55940 induced hypotension in rat expressed as effective dose upon peroral administration; details: po
P-glycoprotein (ABCB1) = P-glycoprotein (ABCB1) (Homo sapiens, UniProt P08183); test: P-glycoprotein-based membrane transport factor, expressed as the ratio of the bottom to top transport and top to bottom transport; details: not told
[1] = Partition coefficient (logP) (HPLC); assay type: physicochemical; details: octanol/water
How it was run: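 logP was measured with a validated reverse-phase HPLC method.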

Cannabinoid receptor 2 = Cannabinoid receptor 2 (Homo sapiens, UniProt P34972); test: Displacement of specific CP-55940 binding in CHO cells stably transfected with human cannabinoid receptor 2; assay type: cell-based
Cannabinoid receptor 1 = Cannabinoid receptor 1 (Homo sapiens, UniProt P21554); test: biochemical; assay type: cell-based, CHO
Chain of Cannabinoid receptor 1 (P21554 whole entry): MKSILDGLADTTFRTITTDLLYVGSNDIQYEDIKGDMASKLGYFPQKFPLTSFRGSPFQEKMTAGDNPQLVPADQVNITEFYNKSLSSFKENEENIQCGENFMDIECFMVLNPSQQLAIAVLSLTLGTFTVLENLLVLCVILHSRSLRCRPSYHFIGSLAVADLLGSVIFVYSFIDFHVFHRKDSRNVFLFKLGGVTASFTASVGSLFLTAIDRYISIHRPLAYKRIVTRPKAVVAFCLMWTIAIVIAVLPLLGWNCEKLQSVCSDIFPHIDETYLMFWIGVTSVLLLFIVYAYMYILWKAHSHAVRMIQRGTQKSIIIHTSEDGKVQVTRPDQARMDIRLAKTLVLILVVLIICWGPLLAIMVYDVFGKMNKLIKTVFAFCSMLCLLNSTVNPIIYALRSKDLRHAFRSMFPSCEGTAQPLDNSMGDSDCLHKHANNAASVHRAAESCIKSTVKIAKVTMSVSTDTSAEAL

Chain of P-glycoprotein (ABCB1) (P08183 whole entry): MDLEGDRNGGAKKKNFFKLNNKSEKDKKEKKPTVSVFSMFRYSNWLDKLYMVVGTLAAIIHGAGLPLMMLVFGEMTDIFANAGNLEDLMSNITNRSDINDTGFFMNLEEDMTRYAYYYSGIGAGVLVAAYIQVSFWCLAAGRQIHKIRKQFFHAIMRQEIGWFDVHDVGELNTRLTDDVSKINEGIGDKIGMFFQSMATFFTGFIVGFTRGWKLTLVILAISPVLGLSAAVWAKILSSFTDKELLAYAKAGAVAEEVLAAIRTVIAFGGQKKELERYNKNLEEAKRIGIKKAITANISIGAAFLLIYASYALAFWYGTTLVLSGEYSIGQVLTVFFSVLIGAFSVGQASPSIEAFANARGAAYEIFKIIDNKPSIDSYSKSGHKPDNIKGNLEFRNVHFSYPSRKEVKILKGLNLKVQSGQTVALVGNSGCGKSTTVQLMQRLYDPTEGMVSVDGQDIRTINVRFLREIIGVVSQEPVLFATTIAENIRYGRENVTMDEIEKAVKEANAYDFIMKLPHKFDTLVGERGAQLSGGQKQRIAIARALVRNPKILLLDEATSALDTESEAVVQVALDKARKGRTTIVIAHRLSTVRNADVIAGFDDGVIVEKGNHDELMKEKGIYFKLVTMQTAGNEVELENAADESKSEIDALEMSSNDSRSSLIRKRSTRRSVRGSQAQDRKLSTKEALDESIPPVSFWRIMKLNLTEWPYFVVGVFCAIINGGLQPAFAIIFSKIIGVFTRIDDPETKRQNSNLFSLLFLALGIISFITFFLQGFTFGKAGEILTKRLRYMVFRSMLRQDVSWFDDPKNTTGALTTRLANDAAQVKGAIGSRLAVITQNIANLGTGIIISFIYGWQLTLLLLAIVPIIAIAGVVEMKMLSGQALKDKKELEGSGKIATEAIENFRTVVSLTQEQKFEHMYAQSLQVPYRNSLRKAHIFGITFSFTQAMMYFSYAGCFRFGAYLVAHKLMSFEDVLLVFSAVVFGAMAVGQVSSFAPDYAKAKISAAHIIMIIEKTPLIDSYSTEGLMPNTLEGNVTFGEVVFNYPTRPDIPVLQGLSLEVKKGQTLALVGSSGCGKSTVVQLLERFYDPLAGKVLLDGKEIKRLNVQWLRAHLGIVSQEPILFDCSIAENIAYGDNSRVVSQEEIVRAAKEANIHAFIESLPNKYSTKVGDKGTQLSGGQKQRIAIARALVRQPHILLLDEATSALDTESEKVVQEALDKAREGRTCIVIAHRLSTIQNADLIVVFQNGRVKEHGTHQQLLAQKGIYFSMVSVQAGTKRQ
Chain of Cannabinoid receptor 2 (P34972 whole entry): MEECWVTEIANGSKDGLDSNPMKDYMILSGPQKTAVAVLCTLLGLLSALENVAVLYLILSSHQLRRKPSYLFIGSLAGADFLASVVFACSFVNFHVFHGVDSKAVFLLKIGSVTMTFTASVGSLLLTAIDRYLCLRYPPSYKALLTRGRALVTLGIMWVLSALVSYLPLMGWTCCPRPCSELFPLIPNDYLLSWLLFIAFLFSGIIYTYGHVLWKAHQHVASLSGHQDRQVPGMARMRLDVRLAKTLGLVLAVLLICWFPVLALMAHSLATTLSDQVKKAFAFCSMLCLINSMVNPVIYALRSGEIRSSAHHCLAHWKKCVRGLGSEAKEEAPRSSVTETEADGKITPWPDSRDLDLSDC

For `CN/C(=N\S(=O)(=O)N1CCCCC1)N1C[C@H](c2ccccc2)C(c2ccc(Cl)cc2)=N1`, the LED (Mus musculus) was 10 mg/kg, the ED50 (Rattus norvegicus) was 8 mg/kg and the efflux ratio (P-glycoprotein (ABCB1)) was 1.4. For the same compound, the logP [1] was 4.8.
`C/N=C(\NS(=O)(=O)N1CCOCC1)N1CC(c2ccccc2)C(c2ccc(Cl)cc2)=N1` (stereo not drawn) gave an LED (Mus musculus) of 3 mg/kg, a Ki (Cannabinoid receptor 2) of 5.37 µM and an ED50 (Rattus norvegicus) of 27 mg/kg. It also gave a logP [1] of 3.8.
Work on `CCN(CC)S(=O)(=O)N=C(NC(C)C)N1CC(c2ccccc2)C(c2ccc(Cl)cc2)=N1` (stereo not drawn) yielded a Ki (Cannabinoid receptor 2) of 2.75 µM and a Ki (Cannabinoid receptor 1) of 0.06 µM.
`CCN(CC)S(=O)(=O)N/C(=N\C)N1CC(c2ccccc2)C(c2ccc(Cl)cc2)=N1` (stereo not drawn) gave an LED (Mus musculus) of 3 mg/kg, a Ki (Cannabinoid receptor 2) of 3.27 µM and an ED50 (Rattus norvegicus) of 20 mg/kg. The efflux ratio (P-glycoprotein (ABCB1)) was 1.5, the Ki (Cannabinoid receptor 1) was 0.03 µM and the logP [1] was 4.8.
In the case of `CNC(=NS(=O)(=O)N1CCCCC1)N1CC(c2ccccc2)C(c2ccc(Cl)cc2)=N1` (stereo not drawn), the Ki (Cannabinoid receptor 2) is reported as 1.32 µM.
For `CCN(CC)S(=O)(=O)NC(=NC)N1CC(c2cccnc2)C(c2ccc(Cl)cc2)=N1` (stereo not drawn), the Ki (Cannabinoid receptor 2) was 9.08 µM, the ED50 (Rattus norvegicus) was > 30 mg/kg and the efflux ratio (P-glycoprotein (ABCB1)) was 3.4. The Ki (Cannabinoid receptor 1) was 0.141 µM and the logP [1] was 3.2.
In the case of `CN=C(NS(=O)(=O)N1CCCC1)N1CC(c2ccccc2)C(c2ccc(Cl)cc2)=N1` (stereo not drawn), the Ki (Cannabinoid receptor 2) is reported as 1.6 µM and the Ki (Cannabinoid receptor 1) is reported as 0.231 µM.
With `CN/C(=N\S(=O)(=O)N1CCCCCC1)N1CC(c2ccccc2)C(c2ccc(Cl)cc2)=N1` (stereo not drawn) the Ki (Cannabinoid receptor 2) was 1.03 µM and the Ki (Cannabinoid receptor 1) was 0.155 µM.
`CNC(=NS(=O)(=O)N1CCCCCCC1)N1CC(c2ccccc2)C(c2ccc(Cl)cc2)=N1` (stereo not drawn) showed a Ki (Cannabinoid receptor 2) of 2.58 µM and a Ki (Cannabinoid receptor 1) of 0.125 µM.
In the case of `CCN(C)S(=O)(=O)NC(=NC)N1CC(c2ccccc2)C(c2ccc(Cl)cc2)=N1` (stereo not drawn), the Ki (Cannabinoid receptor 2) is reported as 1.87 µM and the Ki (Cannabinoid receptor 1) is reported as 0.117 µM.
Compound `C/N=C(\NS(=O)(=O)N(C)C(C)C)N1CC(c2ccccc2)C(c2ccc(Cl)cc2)=N1` (stereo not drawn) has a Ki (Cannabinoid receptor 2) of 1.13 µM and a Ki (Cannabinoid receptor 1) of 0.032 µM.
`C/N=C(\NS(=O)(=O)N(C)C)N1CC(c2ccccc2)C(c2ccc(Cl)cc2)=N1` (stereo not drawn) showed a Ki (Cannabinoid receptor 2) of 3.83 µM.
`CC/N=C(\NS(=O)(=O)N(CC)CC)N1CC(c2ccccc2)C(c2ccc(Cl)cc2)=N1` (stereo not drawn) gave a Ki (Cannabinoid receptor 2) of 2.86 µM and a Ki (Cannabinoid receptor 1) of 0.209 µM.
For `C/N=C(\NS(=O)(=O)N1CCSCC1)N1CC(c2ccccc2)C(c2ccc(Cl)cc2)=N1` (stereo not drawn), the Ki (Cannabinoid receptor 2) was 3.53 µM and the Ki (Cannabinoid receptor 1) was 0.024 µM.
For `CN=C(NS(=O)(=O)N1CCS(=O)(=O)CC1)N1CC(c2ccccc2)C(c2ccc(Cl)cc2)=N1` (stereo not drawn), the Ki (Cannabinoid receptor 1) was 0.832 µM.
Compound `CN/C(=N\S(=O)(=O)c1ccc(Cl)cc1)N1C[C@H](c2ccccc2)C(c2ccc(Cl)cc2)=N1` [IBIPINABANT] has an LED (Mus musculus) of 3 mg/kg, an ED50 (Rattus norvegicus) of 5.5 mg/kg and a logP [1] of 5.1.
Compound `Cc1c(C(=O)NN2CCCCC2)nn(-c2ccc(Cl)cc2Cl)c1-c1ccc(Cl)cc1` [RIMONABANT] has an LED (Mus musculus) of 3 mg/kg and an ED50 (Rattus norvegicus) of 3.2 mg/kg.
